In ChEMBL document CHEMBL1955820, “Diazeniumdiolated carbamates: a novel class of nitric oxide donors” (Bioorg Med Chem, 2012):

How the values were obtained:
[1] = Drug uptake in human TERT immortalized BJ-5ta cells by DAF-FM diacetate-based fluorescence assay; type: ADME, cell-based; details: htert-bj
Procedure, shortened: (§1)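 BJ-5ta cells, grown in DMEM:199 medium (4:1) with 10% fetal calf serum, were loaded with 2.5 µM DAF-FM diacetate in HBSS for 30 min at 37 °C, 5% CO2, then rinsed into fresh HBSS. Compound in DMSO was added at 10 µM final for 90 min, with DMSO as control. Fluorescence was read at ex 485/em 525 nm. Mean of 16 independent experiments.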

U-937 [2] = assay: Prodrug activation in human U937 cells assessed as intracellular NO-release by measuring increase in fluorescence at 10 uM after 90 mins by DAF-FM diacetate-based fluorescence assay relative to control; type: cell-based; details: u-937, 1.5 h
Procedure, shortened: (§2)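 U937 cells in RPMI 1640 with 10% fetal calf serum at 37 °C, 5% CO2. Probe loading used 2.5 µM DAF-FM diacetate in HBSS for 30 min. Cells were then spun down, rinsed and resuspended in fresh HBSS. Compound in DMSO was added at 10 µM final for 90 min, with DMSO as control. Fluorescence was read at ex 485/em 525 nm.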

U-937 [3] = assay: Drug uptake in human U937 cells by DAF-FM diacetate-based fluorescence assay; type: ADME, cell-based; procedure, shortened: as §2
[4] = Prodrug activation in human TERT immortalized BJ-5ta cells assessed as intracellular NO-release by measuring increase in fluorescence at 10 uM after 90 mins by DAF-FM diacetate-based fluorescence assay relative to control; type: cell-based; details: htert-bj, 1.5 h; procedure, shortened: as §1
[5] = Prodrug activation in PBS assessed as production of nitrous oxide per mol of prodrug by gas chromatography in presence of GSH; details: buffer
Procedure, shortened: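 Glutathione-activated release in pH 7.4 buffer with 3.6–3.9 mM GSH and 50 µM DTPA, argon-sparged, at 37 °C. Prodrug was injected from a 10 mM DMSO stock. N2O was measured by GC with electron capture detection on a packed ShinCarbon column: 90 to 200 °C at 20 °C/min, He carrier 30 mL/min.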

Row | SMILES | Drug uptake [1] | fold change (FC) (U-937 [2]) | Drug uptake (U-937 [3]) | fold change (FC) [4] | Drug metabolism [5]
1 | CC(=O)OCO/N=[N+](\[O-])N(C(=O)OC(C)(C)C)C(C)C | Active | 5.56 | Active | 7.29 | 
2 | CC(C)N(C(=O)OC(C)(C)C)/[N+]([O-])=N/Oc1ccc([N+](=O)[O-])cc1[N+](=O)[O-] | Active | 10.5 | Active | 49.67 | 0.02 mol/mol
3 | CCOC(=O)N1CCN(/[N+]([O-])=N/Oc2ccc([N+](=O)[O-])cc2[N+](=O)[O-])CC1 |  | 2.64 |  | 5.48 | 
